Experimental data from ChEMBL document CHEMBL4765270, “Piperidine propionamide as a scaffold for potent sigma-1 receptor antagonists and mu opioid receptor agonists for treating neuropathic pain” (Eur J Med Chem, 2020).
Active and inactive are the calls of the source. The calls are words filed in the database; no cut-off is given here.

What was measured:
[1] = target: Sigma non-opioid intracellular receptor 1 (Cavia porcellus, UniProt Q60492); assay: Displacement of [3H]-(+)-pnetazocin from sigma1 receptor in guinea pig brain membrane incubated for 150 mins by liquid scintillation counting method; assay type: cell membranes
Sequence of Sigma non-opioid intracellular receptor 1 (Q60492 whole entry): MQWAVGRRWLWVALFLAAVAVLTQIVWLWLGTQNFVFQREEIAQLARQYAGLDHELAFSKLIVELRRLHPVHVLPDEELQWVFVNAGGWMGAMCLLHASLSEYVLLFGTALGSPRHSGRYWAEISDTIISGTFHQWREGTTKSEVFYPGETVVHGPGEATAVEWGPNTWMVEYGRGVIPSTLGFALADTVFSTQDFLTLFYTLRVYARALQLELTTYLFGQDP

Mu-type opioid receptor = Mu-type opioid receptor (Cavia porcellus, UniProt P97266); assay: Displacement of [3H]DAMGO from mu opioid receptor in guinea pig brain membrane incubated for 2.5 hrs by scintillation counting method; assay type: cell membranes
Sequence of Mu-type opioid receptor (P97266 whole entry): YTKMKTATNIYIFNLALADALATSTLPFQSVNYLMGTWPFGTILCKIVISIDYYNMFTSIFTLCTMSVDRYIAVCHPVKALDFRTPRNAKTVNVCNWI

Homo sapiens [2] = organism: Homo sapiens; assay: Inhibition of sigma 2 receptor (unknown origin) at 1 uM relative to control
[3] = target: Histamine H3 receptor (Homo sapiens) (UniProt Q9Y5N1); assay: Inhibition of histamine H3 receptor (unknown origin) at 1 uM relative to control
Sequence of Histamine H3 receptor (Homo sapiens) (Q9Y5N1 whole entry): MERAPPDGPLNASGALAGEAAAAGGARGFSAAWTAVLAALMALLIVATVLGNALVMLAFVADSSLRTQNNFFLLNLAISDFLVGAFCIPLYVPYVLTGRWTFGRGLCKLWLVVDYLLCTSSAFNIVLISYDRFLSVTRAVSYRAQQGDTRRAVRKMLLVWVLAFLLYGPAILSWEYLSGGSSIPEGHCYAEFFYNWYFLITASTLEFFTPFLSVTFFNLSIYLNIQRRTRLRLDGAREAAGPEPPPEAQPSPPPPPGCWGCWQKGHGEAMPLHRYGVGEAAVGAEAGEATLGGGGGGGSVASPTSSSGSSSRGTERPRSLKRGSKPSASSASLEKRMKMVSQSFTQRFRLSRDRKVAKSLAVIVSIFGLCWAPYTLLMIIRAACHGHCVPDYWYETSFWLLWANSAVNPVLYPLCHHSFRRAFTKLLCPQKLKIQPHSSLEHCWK

[4] = target: T1, 5-hydroxytryptamine receptor 1A (Homo sapiens) (UniProt P08908); assay: Inhibition of 5HT1A receptor (unknown origin) at 1 uM relative to control
T1 sequence (whole entry): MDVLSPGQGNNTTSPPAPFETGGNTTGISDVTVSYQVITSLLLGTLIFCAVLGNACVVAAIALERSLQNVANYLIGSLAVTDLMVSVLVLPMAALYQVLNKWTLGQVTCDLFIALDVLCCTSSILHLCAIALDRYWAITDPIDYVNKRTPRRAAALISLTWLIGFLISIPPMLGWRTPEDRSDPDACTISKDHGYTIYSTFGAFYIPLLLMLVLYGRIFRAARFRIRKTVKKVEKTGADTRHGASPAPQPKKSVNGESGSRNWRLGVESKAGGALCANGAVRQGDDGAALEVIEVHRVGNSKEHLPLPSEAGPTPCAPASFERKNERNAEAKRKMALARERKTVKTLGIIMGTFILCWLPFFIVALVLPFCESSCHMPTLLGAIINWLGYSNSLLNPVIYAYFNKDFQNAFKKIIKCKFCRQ

[5] = target: 5-hydroxytryptamine receptor 2A (Homo sapiens) (UniProt P28223); assay: Inhibition of 5HT2A receptor (unknown origin) at 1 uM relative to control
Sequence of 5-hydroxytryptamine receptor 2A (Homo sapiens) (P28223 whole entry): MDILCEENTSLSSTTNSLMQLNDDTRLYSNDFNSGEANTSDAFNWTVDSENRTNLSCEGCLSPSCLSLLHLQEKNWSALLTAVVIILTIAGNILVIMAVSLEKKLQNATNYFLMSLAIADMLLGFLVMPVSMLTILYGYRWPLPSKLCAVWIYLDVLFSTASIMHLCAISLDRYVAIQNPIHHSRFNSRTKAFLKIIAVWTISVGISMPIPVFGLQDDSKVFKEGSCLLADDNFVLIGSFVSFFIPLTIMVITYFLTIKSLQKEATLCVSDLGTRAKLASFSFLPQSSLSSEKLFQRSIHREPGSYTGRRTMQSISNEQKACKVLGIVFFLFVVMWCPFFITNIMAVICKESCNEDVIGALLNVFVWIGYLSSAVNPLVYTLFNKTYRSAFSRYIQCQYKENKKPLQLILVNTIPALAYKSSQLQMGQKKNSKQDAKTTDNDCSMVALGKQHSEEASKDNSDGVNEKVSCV

[6] = target: Sodium-dependent serotonin transporter (Homo sapiens) (UniProt P31645); assay: Inhibition of 5-HT transporter (unknown origin) at 1 uM relative to control
Sequence of Sodium-dependent serotonin transporter (Homo sapiens) (P31645 whole entry, looked up): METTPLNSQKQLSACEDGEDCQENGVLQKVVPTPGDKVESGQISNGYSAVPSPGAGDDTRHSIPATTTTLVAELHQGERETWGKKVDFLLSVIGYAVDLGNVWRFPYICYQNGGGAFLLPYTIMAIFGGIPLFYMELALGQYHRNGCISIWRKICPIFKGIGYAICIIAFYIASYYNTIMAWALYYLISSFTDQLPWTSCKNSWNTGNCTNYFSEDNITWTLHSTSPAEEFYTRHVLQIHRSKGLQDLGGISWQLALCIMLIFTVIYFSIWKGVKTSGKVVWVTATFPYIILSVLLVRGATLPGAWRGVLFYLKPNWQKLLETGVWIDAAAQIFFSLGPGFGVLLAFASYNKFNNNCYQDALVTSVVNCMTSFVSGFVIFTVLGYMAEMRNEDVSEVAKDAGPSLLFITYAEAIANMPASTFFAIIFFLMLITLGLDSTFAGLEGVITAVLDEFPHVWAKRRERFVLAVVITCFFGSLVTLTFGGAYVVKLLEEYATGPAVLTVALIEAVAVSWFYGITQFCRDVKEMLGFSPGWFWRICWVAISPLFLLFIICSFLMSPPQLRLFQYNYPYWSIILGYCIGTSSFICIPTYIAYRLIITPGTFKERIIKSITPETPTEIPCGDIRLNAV

[7] = target: Sodium-dependent noradrenaline transporter (Homo sapiens) (UniProt P23975); assay: Inhibition of noradrenaline transporter (unknown origin) at 1 uM relative to control
Sequence of Sodium-dependent noradrenaline transporter (Homo sapiens) (P23975 whole entry): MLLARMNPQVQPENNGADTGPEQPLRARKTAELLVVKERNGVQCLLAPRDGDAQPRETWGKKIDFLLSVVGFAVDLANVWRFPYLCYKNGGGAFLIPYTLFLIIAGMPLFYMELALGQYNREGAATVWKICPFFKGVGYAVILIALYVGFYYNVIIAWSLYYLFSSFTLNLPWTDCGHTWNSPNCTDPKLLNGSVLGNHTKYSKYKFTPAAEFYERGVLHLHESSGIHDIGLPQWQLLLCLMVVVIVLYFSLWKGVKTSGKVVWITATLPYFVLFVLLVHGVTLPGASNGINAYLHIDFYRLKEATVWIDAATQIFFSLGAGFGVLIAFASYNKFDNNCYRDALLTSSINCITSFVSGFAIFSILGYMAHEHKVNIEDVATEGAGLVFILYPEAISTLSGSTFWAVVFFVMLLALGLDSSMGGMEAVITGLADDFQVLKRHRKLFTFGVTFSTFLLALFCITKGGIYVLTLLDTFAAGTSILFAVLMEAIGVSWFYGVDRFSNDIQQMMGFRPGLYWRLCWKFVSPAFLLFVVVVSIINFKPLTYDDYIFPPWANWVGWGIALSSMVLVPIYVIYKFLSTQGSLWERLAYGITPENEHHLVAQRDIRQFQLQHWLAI

[8] = target: Cannabinoid receptor 1 (Homo sapiens) (UniProt P21554); assay: Inhibition of CB1 receptor (unknown origin) at 1 uM relative to control
Sequence of Cannabinoid receptor 1 (Homo sapiens) (P21554 whole entry): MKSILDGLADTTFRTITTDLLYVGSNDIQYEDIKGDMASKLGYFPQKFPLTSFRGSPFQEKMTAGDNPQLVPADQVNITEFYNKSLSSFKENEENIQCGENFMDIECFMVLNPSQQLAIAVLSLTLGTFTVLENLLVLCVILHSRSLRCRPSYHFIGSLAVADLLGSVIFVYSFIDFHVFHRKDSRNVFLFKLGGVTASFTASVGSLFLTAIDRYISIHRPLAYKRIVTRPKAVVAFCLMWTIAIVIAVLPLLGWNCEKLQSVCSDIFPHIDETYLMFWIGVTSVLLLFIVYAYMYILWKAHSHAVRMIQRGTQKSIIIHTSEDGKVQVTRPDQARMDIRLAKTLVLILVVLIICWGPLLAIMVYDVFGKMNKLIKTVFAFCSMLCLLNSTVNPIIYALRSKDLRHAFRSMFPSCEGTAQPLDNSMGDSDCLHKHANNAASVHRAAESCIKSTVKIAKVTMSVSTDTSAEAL

[9] = target: Cannabinoid receptor 2 (Homo sapiens) (UniProt P34972); assay: Inhibition of CB2 receptor (unknown origin) at 1 uM relative to control
Sequence of Cannabinoid receptor 2 (Homo sapiens) (P34972 whole entry): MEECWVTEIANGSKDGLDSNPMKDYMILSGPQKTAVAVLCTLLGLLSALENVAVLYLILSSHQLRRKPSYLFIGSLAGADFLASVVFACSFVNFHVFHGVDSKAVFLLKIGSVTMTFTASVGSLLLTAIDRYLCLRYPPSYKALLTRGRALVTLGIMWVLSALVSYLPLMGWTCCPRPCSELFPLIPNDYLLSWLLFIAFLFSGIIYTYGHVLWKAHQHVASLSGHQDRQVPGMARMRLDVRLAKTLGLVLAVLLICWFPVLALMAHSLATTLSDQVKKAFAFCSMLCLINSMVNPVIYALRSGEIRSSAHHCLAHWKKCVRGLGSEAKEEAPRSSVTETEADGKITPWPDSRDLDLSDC

Homo sapiens [10] = organism: Homo sapiens; assay: Inhibition of adrenergic alpha2 receptor (unknown origin) at 1 uM relative to control
Homo sapiens [11] = organism: Homo sapiens; assay: Inhibition of adrenergic alpha1 receptor (unknown origin) at 1 uM relative to control
Homo sapiens [12] = organism: Homo sapiens; assay: Inhibition of NMDA receptor (unknown origin) at 1 uM relative to control
[13] = Toxicity in sc dosed ICR mouse assessed as mortality after 24 hrs; assay type: organism-based; settings: in vivo
Mus musculus [14] = assay: Antiallodynic activity against formalin-induced nociceptive behavior in ICR mouse assessed as licking/biting time at 50 mg/kg, sc pre-treated for 30 mins followed by formalin-stimulation and measured up to 5 mins; assay type: functional; settings: time min <=35
In short: (§1)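 Male/female unspecified ICR mice (n=10 per group) given test compound s.c. or vehicle 30% PEG 400 (4 mL/kg) 30 min before intraplantar injection of 100 µL 5% formalin (1.85% formaldehyde) into right hind paw; time spent licking/biting recorded 0-5 min (phase I) and 15-45 min (phase II); antinociception % = (LT vehicle − LT drug)/LT vehicle × 100; mean ± SEM.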

Mus musculus [15] = assay: Antiallodynic activity against formalin-induced nociceptive behavior in ICR mouse assessed as licking/biting time at 50 mg/kg, sc pre-treated for 30 mins followed by formalin-stimulation and measured up to 15 to 30 mins; assay type: functional; settings: time min <=45; in short: as §1
Mus musculus [16] = assay: Antiallodynic activity against formalin-induced nociceptive behavior in ICR mouse assessed as licking/biting time at 12.5 mg/kg, sc pre-treated for 30 mins followed by formalin-stimulation and measured up to 15 to 30 mins; assay type: functional; settings: time min <=45; in short: as §1
Mus musculus [17] = assay: Antiallodynic activity against formalin-induced nociceptive behavior in ICR mouse assessed as licking/biting time at 25 mg/kg, sc pre-treated for 30 mins followed by formalin-stimulation and measured up to 15 to 30 mins; assay type: functional; settings: time min <=45; in short: as §1
Mus musculus [18] = assay: Antiallodynic activity against formalin-induced nociceptive behavior in ICR mouse assessed as licking/biting time at 100 mg/kg, sc pre-treated for 30 mins followed by formalin-stimulation and measured up to 15 to 30 mins; assay type: functional; settings: time min <=45; in short: as §1
Mus musculus [19] = assay: Antiallodynic activity against formalin-induced nociceptive behavior in sc dosed ICR mouse assessed as licking/biting time pre-treated for 30 mins followed by formalin-stimulation and measured up to 15 to 30 mins; assay type: functional; settings: dose 12.5-100 mg/kg, time min <=45; in short: as §1
Rattus norvegicus [20] = assay: Antinociceptive activity in CCI-induced sc dosed Sprague-Dawley rat model of neuropathic pain assessed as paw withdrawal latency after 15 days; assay type: functional; settings: 360 h, time 15 day
[21] = Therapeutic index, ratio of LD50 for toxicity in ICR mouse to ED50 for antiallodynic activity against formalin-induced nociceptive behavior in ICR mouse; settings: read-out: Ratio LD50/ED50
In short: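 TI = LD50/ED50: LD50 from s.c. acute toxicity in mice, ED50 from phase II of formalin test (s.c. dosing 30 min before formalin, 12.5–100 mg/kg).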

Rattus norvegicus [22] = assay: Antinociceptive activity in CCI-induced Sprague-Dawley rat model of neuropathic pain assessed as paw withdrawal latency at 50 mg/kg, sc after 15 days; assay type: functional, organism-based; settings: time 15.0 day

CCC(=O)N(CCN1CCC(Cc2ccc(C)cc2)CC1)c1ccc(C)cc1
Ki [1]: 29 nM

CCC(=O)N(CCN1CCC(CCCc2ccccc2)CC1)c1ccc(OC)cc1
Ki [1]: 893 nM

C[C@H]1[C@H]2Cc3ccc(O)cc3[C@@]1(C)CCN2CCc1ccccc1
Ki (Mu-type opioid receptor): 55 nM

CCC(=O)N(CCCN1CCC(Cc2ccccc2)CC1)c1ccc(OC)cc1
Ki [1]: 2.2 nM

CCC(=O)N(CCCCN1CCC(Cc2ccccc2)CC1)c1ccc(OC)cc1
Ki [1]: 18 nM

CCC(=O)N(CCN1CCC(c2ccccc2)CC1)c1ccc(OC)cc1
Ki [1]: 39 nM

CCC(=O)N(CCN1CCC(Cc2ccccc2)CC1)c1ccc(OC)cc1
Ki [1]: 1.5 nM

CCC(=O)N(CCN1CCC(Cc2ccc(C)cc2)CC1)c1ccc(F)cc1
Ki [1]: 47 nM

CCC(=O)N(CCN1CCC(Cc2ccccc2)CC1)Cc1ccccc1
Ki [1]: 18.7 nM

CCC(=O)N(CCN1CCC(Cc2ccccc2)CC1)c1cc(F)c(F)c(F)c1
Ki [1]: 573 nM

CCC(=O)N(CCCCCN1CCC(Cc2ccccc2)CC1)c1ccc(OC)cc1
Ki [1]: 42 nM

CCC(=O)N(CCN1CCC(Cc2ccc(F)cc2)CC1)c1ccc(OC)cc1
Ki [1]: 1.86 nM
inhibition (Homo sapiens [2]): 29.1%
inhibition [3]: 34.6%
inhibition [4]: 45.2%
inhibition [5]: 43.6%
inhibition [6]: 10.9%
inhibition [7]: 18.5%
inhibition [8]: 20.8%
inhibition [9]: 32.6%
inhibition (Homo sapiens [10]): 45.9%
inhibition (Homo sapiens [11]): 24.7%
inhibition (Homo sapiens [12]): 14.3%
LD50 at 24 h [13]: 397 mg/kg
Time (Mus musculus [14]): 21 s
Time (Mus musculus [15]): 63 s
Time (Mus musculus [16]): 201 s
Time (Mus musculus [17]): 108 s
Time (Mus musculus [18]): 41 s
Activity (Mus musculus [19]): Dose-dependent effect
ED50 (Mus musculus [19]): 15.1 mg/kg
ED50 (Rattus norvegicus [20]): 44.1 mg/kg

CCC(=O)N(CCN1CCC(Cc2ccccc2)CC1)c1ccccn1
Ki [1]: 402 nM

CCC(=O)N(CCN1CCC(Cc2ccccc2)CC1)C(C)c1ccccc1 (configuration not stated)
Ki [1]: 17.4 nM

CCC(=O)N(CCN1CCC(Cc2ccccc2)CC1)c1ccc(C)cc1
Ki [1]: 1.6 nM

CCC(=O)N(CCN1CCC(Cc2ccccc2)CC1)c1ncccc1F
Ki [1]: 506 nM

C[C@@H]1[C@@H]2Cc3ccc(O)cc3[C@]1(C)CCN2CCc1ccccc1
Ki (Mu-type opioid receptor): 0.2 nM

CCC(=O)N(CCc1ccccc1)CCN1CCC(Cc2ccccc2)CC1
Ki [1]: 269 nM

CCC(=O)N(CCN1CCC(Cc2ccc(F)cc2)CC1)c1ccc(F)cc1
Ki [1]: 1.3 nM
inhibition (Homo sapiens [2]): 31.8%
inhibition [3]: 9.75%
inhibition [4]: 23%
inhibition [5]: 34.4%
inhibition [6]: 44.6%
inhibition [7]: 28.8%
inhibition [8]: 17.4%
inhibition [9]: 19.9%
inhibition (Homo sapiens [10]): 32.3%
inhibition (Homo sapiens [11]): 39.9%
inhibition (Homo sapiens [12]): 20.5%
LD50 at 24 h [13]: 416 mg/kg
Time (Mus musculus [14]): 36 s
Time (Mus musculus [15]): 110 s

CCC(=O)N(CCN1CCC(CCc2ccccc2)CC1)c1ccc(OC)cc1
Ki [1]: 372 nM

Cc1cc(OCCN2CCOCC2)nn1-c1ccc2ccccc2c1
LD50 at 24 h [13]: 357 mg/kg
Activity (Mus musculus [14]): Active
Time (Mus musculus [15]): 273 s
selectivity ratio [21]: 12
Activity (Rattus norvegicus [22]): Active

CCC(=O)N(CCN1CCC(Cc2ccccc2)CC1)c1cccc(C(F)(F)F)n1
Ki [1]: 835 nM

CCC(=O)N(CCN1CCC(Cc2ccc(F)cc2)CC1)c1ccc(C)cc1
Ki [1]: 2.4 nM

CCC(=O)N(CCN1CCC(Cc2ccc(C)cc2)CC1)c1ccc(OC)cc1
Ki [1]: 35 nM
